ChEMBL document CHEMBL5696442, “Discovery of type II inhibitors of TGFβ-activated kinase 1 (TAK1) and mitogen-activated protein kinase kinase kinase kinase 2 (MAP4K2)” (J Med Chem, 2015)

Legend:
[1] = target: Serine/threonine-protein kinase 32C (Homo sapiens) (UniProt Q86UX6); experiment: Inhibition of YANK3 K2 labeling site in human Huh-7 cells at 10 uM by KiNativ Profiling analysis relative to control; type: cell-based
[2] = target: NT-3 growth factor receptor (Homo sapiens) (UniProt Q16288); experiment: Inhibition of TRKC (unknown origin) at 10 uM by Ambit Kinomescan binding assay relative to control; values are per cent of control
[3] = target: Focal adhesion kinase 1 (Homo sapiens) (UniProt Q05397); experiment: Inhibition of FAK K1 labeling site in human Huh-7 cells at 1 uM by KiNativ Profiling analysis relative to control; type: cell-based
[4] = target: 5'-AMP-activated protein kinase catalytic subunit alpha-2 (Homo sapiens) (UniProt P54646); experiment: Inhibition of AMPKa2 Lys1 labeling site in human A-375 cells at 0.5 uM by KiNativ Profiling analysis relative to control; type: cell-based
How it was run: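 Live A375 melanoma cells were treated with compound at 5 or 0.5 μM, then lysed. The lysates were labeled with a lysine-reactive ATP or ADP-biotin probe. Kinase protection from probe labeling was measured by KiNativ.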

[5] = target: Dual specificity tyrosine-phosphorylation-regulated kinase 1B (Homo sapiens) (UniProt Q9Y463); experiment: Inhibition of DYRK1B (unknown origin) at 1 uM by Ambit Kinomescan binding assay relative to control; values are per cent of control
[6] = target: T1, Mitogen-activated protein kinase kinase kinase 5 (Homo sapiens) (UniProt Q99683); experiment: Inhibition of ASK1 (unknown origin) at 1 uM by Ambit Kinomescan binding assay relative to control
T1 sequence (whole entry): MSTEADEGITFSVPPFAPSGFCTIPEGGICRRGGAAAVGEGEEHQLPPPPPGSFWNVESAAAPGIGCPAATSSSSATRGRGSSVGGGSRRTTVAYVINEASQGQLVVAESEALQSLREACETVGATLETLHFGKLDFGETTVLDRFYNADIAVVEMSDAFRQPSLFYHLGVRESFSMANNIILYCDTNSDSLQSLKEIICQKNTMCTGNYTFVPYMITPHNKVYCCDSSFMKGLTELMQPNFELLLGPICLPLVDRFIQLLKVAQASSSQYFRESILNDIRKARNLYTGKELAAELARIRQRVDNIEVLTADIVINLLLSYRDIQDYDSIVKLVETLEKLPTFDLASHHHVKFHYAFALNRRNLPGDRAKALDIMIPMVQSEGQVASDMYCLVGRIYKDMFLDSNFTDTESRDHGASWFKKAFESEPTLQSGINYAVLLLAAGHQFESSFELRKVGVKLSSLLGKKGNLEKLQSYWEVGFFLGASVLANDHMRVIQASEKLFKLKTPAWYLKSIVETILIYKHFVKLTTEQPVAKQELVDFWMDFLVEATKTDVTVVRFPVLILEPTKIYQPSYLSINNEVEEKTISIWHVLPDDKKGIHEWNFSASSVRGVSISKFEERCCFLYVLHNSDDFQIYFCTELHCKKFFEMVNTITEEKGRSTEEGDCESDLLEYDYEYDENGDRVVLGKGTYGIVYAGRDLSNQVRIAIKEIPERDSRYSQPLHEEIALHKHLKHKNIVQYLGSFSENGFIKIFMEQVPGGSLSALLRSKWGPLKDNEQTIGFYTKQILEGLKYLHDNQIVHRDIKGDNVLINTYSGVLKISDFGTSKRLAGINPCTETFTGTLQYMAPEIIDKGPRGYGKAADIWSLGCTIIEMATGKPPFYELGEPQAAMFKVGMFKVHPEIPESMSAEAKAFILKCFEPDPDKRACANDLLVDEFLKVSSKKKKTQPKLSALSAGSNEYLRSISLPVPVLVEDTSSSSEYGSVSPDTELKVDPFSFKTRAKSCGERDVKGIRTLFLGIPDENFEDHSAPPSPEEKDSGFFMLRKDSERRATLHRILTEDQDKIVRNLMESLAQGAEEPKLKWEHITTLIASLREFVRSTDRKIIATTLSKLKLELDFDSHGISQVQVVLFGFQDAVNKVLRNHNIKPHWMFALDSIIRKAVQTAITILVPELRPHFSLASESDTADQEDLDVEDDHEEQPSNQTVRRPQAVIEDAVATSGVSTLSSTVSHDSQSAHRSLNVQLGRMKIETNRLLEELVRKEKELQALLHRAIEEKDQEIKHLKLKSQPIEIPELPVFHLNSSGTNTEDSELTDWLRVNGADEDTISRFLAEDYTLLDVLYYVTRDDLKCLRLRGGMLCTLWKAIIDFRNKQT

[7] = test system: Mast/stem cell growth factor receptor Kit (Homo sapiens), P10721 [V559D,T670I]; experiment: Inhibition of KIT V559D/T670I mutant (unknown origin) at 1 uM by Ambit Kinomescan binding assay relative to control; values are per cent of control
[8] = target: Mitogen-activated protein kinase 7 (Homo sapiens) (UniProt Q13164); experiment: Inhibition of ERK5 (unknown origin) at 1 uM by Ambit Kinomescan binding assay relative to control
[9] = target: Cyclin-dependent kinase 1 (Homo sapiens) (UniProt P06493); experiment: Inhibition of CDC2 Lys2 labeling site harbouring DLKPQNLLIDDKGTIK in human A-375 cells at 0.05 uM by KiNativ Profiling analysis relative to control; type: cell-based
Chain of Cyclin-dependent kinase 1 (Homo sapiens) (P06493 whole entry, looked up): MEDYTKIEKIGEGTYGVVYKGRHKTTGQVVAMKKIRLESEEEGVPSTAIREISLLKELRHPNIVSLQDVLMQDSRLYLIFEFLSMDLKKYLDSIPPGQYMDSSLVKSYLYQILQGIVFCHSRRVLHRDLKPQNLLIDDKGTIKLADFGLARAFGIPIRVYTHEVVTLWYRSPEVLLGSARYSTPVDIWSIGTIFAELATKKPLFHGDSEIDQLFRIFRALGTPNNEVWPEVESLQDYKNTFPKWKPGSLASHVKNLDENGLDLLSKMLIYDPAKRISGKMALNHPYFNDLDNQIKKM

Chain of Mitogen-activated protein kinase 7 (Homo sapiens) (Q13164 2-816 limits assumed): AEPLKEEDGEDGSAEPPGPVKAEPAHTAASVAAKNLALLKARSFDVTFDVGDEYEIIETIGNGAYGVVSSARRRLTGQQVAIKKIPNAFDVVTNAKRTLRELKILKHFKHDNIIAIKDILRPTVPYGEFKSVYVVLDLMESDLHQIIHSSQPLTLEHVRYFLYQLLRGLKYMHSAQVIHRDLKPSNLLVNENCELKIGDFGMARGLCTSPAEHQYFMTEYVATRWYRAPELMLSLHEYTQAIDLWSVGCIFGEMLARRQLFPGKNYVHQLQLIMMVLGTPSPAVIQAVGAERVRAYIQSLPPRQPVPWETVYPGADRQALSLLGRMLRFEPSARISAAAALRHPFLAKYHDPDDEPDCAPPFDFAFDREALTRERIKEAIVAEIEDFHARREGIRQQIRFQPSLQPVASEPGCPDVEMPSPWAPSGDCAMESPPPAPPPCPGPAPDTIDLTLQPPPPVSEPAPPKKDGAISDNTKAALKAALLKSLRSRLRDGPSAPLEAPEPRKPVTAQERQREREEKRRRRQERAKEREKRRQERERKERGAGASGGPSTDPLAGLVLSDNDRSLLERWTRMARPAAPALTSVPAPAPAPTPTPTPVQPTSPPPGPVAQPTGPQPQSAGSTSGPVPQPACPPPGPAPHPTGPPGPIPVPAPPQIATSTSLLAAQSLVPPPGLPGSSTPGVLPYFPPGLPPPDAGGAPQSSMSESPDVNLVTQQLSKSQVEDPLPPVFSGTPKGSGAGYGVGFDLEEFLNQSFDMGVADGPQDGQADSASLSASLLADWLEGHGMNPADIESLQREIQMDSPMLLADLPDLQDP
Chain of Mast/stem cell growth factor receptor Kit (Homo sapiens), P10721 [V559D,T670I] (P10721 whole entry V559D/T670I): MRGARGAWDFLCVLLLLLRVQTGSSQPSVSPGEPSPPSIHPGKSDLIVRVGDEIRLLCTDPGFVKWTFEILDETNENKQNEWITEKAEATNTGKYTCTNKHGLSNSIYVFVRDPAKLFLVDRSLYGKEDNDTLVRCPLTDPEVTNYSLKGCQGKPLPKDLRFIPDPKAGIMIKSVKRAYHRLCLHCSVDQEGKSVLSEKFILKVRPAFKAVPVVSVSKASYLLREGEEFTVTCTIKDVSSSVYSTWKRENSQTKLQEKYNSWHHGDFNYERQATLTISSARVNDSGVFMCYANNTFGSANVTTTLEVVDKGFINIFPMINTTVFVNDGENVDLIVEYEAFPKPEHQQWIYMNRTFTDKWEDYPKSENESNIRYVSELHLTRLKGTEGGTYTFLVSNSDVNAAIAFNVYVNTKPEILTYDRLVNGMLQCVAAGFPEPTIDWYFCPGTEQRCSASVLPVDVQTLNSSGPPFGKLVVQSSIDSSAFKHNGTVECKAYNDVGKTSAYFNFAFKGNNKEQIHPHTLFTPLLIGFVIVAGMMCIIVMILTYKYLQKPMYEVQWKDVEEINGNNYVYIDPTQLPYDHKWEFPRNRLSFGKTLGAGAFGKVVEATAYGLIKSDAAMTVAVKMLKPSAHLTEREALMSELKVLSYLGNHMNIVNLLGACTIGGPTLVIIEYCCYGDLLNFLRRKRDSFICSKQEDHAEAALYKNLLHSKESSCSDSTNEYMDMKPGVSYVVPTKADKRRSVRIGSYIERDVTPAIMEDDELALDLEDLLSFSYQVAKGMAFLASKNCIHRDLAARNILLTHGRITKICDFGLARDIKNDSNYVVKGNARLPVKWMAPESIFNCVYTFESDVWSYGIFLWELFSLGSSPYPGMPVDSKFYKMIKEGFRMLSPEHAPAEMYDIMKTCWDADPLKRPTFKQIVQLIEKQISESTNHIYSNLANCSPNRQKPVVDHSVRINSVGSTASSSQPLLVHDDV
Chain of 5'-AMP-activated protein kinase catalytic subunit alpha-2 (Homo sapiens) (P54646 whole entry, looked up): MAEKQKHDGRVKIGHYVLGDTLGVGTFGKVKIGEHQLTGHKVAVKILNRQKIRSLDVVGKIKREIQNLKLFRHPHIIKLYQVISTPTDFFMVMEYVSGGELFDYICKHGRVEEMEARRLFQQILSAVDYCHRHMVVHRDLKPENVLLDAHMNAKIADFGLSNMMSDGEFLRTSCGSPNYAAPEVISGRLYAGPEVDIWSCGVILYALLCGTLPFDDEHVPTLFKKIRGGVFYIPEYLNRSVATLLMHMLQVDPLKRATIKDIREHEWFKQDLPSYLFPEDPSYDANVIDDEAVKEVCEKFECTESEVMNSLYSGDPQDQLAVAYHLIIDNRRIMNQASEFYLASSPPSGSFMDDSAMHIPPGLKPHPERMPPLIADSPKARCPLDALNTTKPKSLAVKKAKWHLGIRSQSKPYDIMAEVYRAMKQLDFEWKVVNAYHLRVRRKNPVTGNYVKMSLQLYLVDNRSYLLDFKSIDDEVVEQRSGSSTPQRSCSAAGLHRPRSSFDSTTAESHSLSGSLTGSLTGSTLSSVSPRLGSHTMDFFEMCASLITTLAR
Chain of Serine/threonine-protein kinase 32C (Homo sapiens) (Q86UX6 whole entry): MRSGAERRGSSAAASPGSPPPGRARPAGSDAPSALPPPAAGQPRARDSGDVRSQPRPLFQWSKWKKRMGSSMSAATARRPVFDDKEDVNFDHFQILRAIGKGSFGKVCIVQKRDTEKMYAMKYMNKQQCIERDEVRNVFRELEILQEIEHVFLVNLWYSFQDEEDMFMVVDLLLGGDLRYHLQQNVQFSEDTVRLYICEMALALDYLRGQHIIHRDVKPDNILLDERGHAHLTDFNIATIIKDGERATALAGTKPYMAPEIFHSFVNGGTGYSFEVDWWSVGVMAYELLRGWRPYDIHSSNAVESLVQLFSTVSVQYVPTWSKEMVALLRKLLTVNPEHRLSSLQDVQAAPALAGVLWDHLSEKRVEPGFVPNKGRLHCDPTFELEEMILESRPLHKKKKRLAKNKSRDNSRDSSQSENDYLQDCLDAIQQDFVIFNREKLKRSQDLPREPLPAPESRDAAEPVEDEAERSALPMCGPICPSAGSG
Chain of Dual specificity tyrosine-phosphorylation-regulated kinase 1B (Homo sapiens) (Q9Y463 whole entry, looked up): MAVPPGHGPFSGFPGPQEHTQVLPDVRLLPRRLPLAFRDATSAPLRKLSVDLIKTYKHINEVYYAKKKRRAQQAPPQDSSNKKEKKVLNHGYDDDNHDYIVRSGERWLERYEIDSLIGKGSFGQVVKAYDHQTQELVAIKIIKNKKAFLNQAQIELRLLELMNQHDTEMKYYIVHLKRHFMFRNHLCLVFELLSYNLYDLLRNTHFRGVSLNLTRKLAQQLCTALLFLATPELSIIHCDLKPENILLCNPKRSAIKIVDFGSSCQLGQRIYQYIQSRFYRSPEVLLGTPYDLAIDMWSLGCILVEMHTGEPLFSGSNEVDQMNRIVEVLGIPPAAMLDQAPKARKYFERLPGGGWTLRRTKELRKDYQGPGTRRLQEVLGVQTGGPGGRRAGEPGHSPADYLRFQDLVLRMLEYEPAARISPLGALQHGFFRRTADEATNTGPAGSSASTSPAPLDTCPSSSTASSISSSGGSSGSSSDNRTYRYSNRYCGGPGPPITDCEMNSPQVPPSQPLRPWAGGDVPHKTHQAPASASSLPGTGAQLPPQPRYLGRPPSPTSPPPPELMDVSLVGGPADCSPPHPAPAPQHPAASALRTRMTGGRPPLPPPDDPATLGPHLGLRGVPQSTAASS
Chain of Focal adhesion kinase 1 (Homo sapiens) (Q05397 2-1052 limits assumed): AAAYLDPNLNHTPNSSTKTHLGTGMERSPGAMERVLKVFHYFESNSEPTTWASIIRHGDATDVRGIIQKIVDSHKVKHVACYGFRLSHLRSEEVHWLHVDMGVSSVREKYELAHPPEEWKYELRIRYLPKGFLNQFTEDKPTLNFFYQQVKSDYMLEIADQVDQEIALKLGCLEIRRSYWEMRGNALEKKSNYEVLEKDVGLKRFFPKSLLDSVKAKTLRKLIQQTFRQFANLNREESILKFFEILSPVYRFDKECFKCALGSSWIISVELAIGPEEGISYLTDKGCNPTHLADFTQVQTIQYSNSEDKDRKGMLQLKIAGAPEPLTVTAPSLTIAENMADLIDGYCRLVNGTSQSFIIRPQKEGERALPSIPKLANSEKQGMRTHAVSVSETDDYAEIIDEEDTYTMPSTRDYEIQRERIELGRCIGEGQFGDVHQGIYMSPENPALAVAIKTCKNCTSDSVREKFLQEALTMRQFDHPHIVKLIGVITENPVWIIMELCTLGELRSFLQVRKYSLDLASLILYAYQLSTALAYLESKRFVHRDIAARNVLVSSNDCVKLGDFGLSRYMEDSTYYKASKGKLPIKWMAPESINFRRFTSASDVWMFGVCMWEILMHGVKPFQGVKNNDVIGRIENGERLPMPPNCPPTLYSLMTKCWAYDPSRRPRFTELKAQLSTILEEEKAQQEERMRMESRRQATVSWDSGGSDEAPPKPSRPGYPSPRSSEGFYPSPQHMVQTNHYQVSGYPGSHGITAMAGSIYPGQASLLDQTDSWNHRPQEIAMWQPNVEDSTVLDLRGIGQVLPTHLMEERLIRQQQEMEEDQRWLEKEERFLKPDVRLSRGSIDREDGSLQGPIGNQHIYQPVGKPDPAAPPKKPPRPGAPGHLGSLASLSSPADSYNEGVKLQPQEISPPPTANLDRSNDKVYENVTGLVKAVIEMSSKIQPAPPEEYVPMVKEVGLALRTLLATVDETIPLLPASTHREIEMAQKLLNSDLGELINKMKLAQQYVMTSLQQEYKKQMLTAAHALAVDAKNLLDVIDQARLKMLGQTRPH

SMILES | inhibition [1] [%] | residual activity [2] [%] | inhibition [3] [%] | inhibition [4] [%] | residual activity [5] [%] | inhibition [6] [%] | residual activity [7] [%] | inhibition [8] [%] | inhibition [9] [%]
CCN1CCN(Cc2ccc(NC(=O)c3ccc(C)c(Oc4ccnc5[nH]ccc45)c3)cc2C(F)(F)F)CC1 | 2.5 | 3.8 | 32 | – | – | – | – | – | –
CCN1CCN(Cc2ccc(NC(=O)c3ccc(C)c(/C=C/c4cnc5[nH]ccc5c4OC)c3)cc2C(F)(F)F)CC1 | – | – | – | 20.3 | 73 | 100 | 4.9 | 83 | 2.1
